As a reminder, the TGI is the concentration giving total growth inhibition. A word on the half-life: it is the time needed for the level to fall by half in the phase considered.

The subject of series [1] is MIA PaCa-2. The series can be described thus: (§1) Antiproliferative activity against human MIAPaCa2 cells after 48 hrs by MTT assay. The format is functional. In outline:
(§2)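 Cells held in RPMI with 5% FetalClone III and penicillin/streptomycin (50 U/mL, 50 μg/mL); hTERT-HPNE also given 10 ng/mL recombinant human EGF; used within 3 months of thaw. 48 h compound exposure, DMSO ≤1% final, then MTT.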
(Tetrazolium assays rely on reduction of a dye to a coloured formazan, in cell work by metabolically active cells.)

A short description of series [2]: Antiproliferative activity against human PANC1 cells after 48 hrs by MTT assay. Particulars: PANC-1, 48 h; for CC50: read-out: LC50 (the source's name). The format is functional. Put shortly: as §2
The subject of series [3] is MIA PaCa-2. The series can be described thus: Induction of cell cycle arrest in human MIAPaCa2 cells assessed as accumulation at G1 phase at 20 nM after 20 hrs by propidium iodide staining based flow cytometry (reference value: 50.2%). The format is functional. In outline:
(§3)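 MIA PaCa-2 cells exposed 20 h to 8 or 20 nM, with vehicle-treated cells as comparison. Cells stained with propidium iodide and analysed by flow cytometry. Cell cycle phase distributions calculated by modelling software.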
(In general: In flow cytometry, cells or beads pass a laser one at a time.)

Series [4] concerns MIA PaCa-2. The series can be described thus: Induction of PARP cleavage in human MIAPaCa2 cells at 20 nM after 20 hrs by SDS-PAGE and immunoblotting. The format is functional, cell-based. Put shortly: (§4)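 MIA PaCa-2 cells treated 20 h with vehicle, 8 or 20 nM. Total cell lysates run on SDS-PAGE and immunoblotted with a PARP antibody recognizing full-length and cleaved forms. Detection by HRP-conjugated secondary antibody.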
A general note: In western blotting, separated proteins are transferred to a membrane and probed.

Series [5] is described as follows: Antiproliferative activity against hTERT expressing immortalized human HPNE cells after 48 hrs by MTT assay. The format is functional. Particulars: for CC50: read-out: LC50 (the source's name). Put shortly: as §2
In series [6] the test system is MIA PaCa-2. The series can be described thus: Induction of PARP cleavage in human MIAPaCa2 cells at 8 nM after 20 hrs by SDS-PAGE and immunoblotting. The format is functional, cell-based. Put shortly:
as §4

For series [7], the target named is Histone deacetylase (Homo sapiens) (UniProt Q13547+O15379+Q9UBN7+Q92769+Q9UQL6+Q8WUI4+Q9BY41+Q96DB2+P56524+Q9UKV0+Q969S8). The series can be described thus: Inhibition of HDAC in human HeLa cell lysates after 30 mins by fluorescence based assay. The format is protein assay. In outline: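 Fluorometric kit assay using HeLa cell lysate with 100 μM acetylated substrate in assay buffer. Compound added at 20-fold stock, 30 min at 30 °C. Developer then releases the fluorophore from deacetylated substrate; read at ex 355/em 460 nm. Triplicate wells normalized to signal without inhibitor; IC50 by nonlinear regression.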

In series [8] the test system is MIA PaCa-2. The series can be described thus: Induction of cell cycle arrest in human MIAPaCa2 cells assessed as accumulation at S phase at 8 nM after 20 hrs by propidium iodide staining based flow cytometry (reference value: 30.6%). The format is functional. Put shortly: as §3
Series [9] is described as follows: as §1. The format is functional. Particulars: MIA PaCa-2, 48 h. In outline: as §2
Series [10] concerns MIA PaCa-2. The series can be described thus: Antiproliferative activity against human MIAPaCa2 cells exposed to 25 nM compound incubated in human serum for 5 to 30 mins measured after 48 hrs by MTT assay. The format is functional, cell-based. Put shortly:
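Compound DMSO stock mixed 1:10 with human type AB serum and held at room temperature for 5, 10, 15 or 30 min. Aliquots then added to 5000 MIA PaCa-2 cells per well, 25 nM final. Cells grown 48 h, then viability read by MTT.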

The nature of series [11]: Half life in rat whole blood. The format is ADME, tissue-based.
Series [12] can be described thus: Half life in freshly prepared rat serum. The format is ADME, cell-free.

Activity calls are given as the source filed them. Where a SMILES comes first, the peptide text is derived from it. [ ]: non-standard residue; d: D form. ξ: configuration not given here. Aoe(9ξ) = N[C@@H](CCCCCC(=O)C1CO1)C(=O)O; dPip = O=C(O)[C@H]1CCCCN1 Where only a bound is given, the exact number is not on record here.

On to `CCC(=O)CCCCC[C@@H]1NC(=O)[C@H]2CCCCN2C(=O)[C@H]([C@@H](C)CC)NC(=O)[C@H](Cc2cn(OC)c3ccccc23)NC1=O`, for which the “growth inhibition (GI)” value in the series on MIA PaCa-2 [1] is “Active”.

As to `C[C@@H]1NC(=O)[C@H](CCCCCC(=O)[C@@H]2CO2)NC(=O)[C@H]2CCCN2C(=O)[C@H](Cc2ccccc2)NC1=O`, the TGI in series [2] was 0.05 µM; in series [5] it was 0.66 µM; in [9] it was 0.0088 µM. Further, the CC50 in [2] and in series [5] was more than 10 µM throughout. For the same compound, the Activity is 19.6% in the series with MIA PaCa-2 [3] and 34.6% with MIA PaCa-2 [8]. Besides, the outcome with MIA PaCa-2 [4] and in the series on MIA PaCa-2 [6] was Active. The inhibition entry in series [7] is “Dose-dependent effect”. Moreover, the inhibition entry in the series on MIA PaCa-2 [10] is “Active”.

With `CC1(C)NC(=O)[C@H](CCCCCC(=O)[C@H]2CO2)NC(=O)[C@H]2CCCN2C(=O)[C@H](Cc2ccccc2)NC1=O` [CHLAMYDOCIN], the half-life was 0.68 to 3.6 min in series [11] and 8.7 min in [12].

Consider `O=C(CCCCC[C@@H]1NC(=O)[C@H]2CCCCN2C(=O)[C@H](Cc2ccccc2)NC(=O)[C@H](Cc2ccccc2)NC1=O)C1CO1` (some centres undefined) (cyclo(FF[dPip][Aoe(9ξ)])), for which the “growth inhibition (GI)” value with MIA PaCa-2 [1] is “Active”.

Take `O=C(CCCCCCC(=O)Nc1ccccc1)NO` [VORINOSTAT]: the CC50 in series [2] was more than 10 µM; in series [5] it was more than 10 µM; in series [9] (read-out: LC50 (the source's name)), 4.85 µM. In [5], this compound came in with a TGI of more than 10 µM.

The values are drawn from ChEMBL document CHEMBL3351903, “A potent HDAC inhibitor, 1-alaninechlamydocin, from a Tolypocladium sp. induces G2/M cell cycle arrest and apoptosis in MIA PaCa-2 cells” (J Nat Prod, 2014).
